The subject of experiment [1] is Sporothrix schenckii. Description: Antifungal activity against Sporothrix schenck ii was determined by twofold Micro-broth dilution assay; No data. It counts as functional, organism-based. In outline: (§1)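 Fungal strains tested by two-fold serial broth microdilution in microtitre plates. Cells diluted in phosphate-buffered saline to 10^6 cfu/mL and inoculated at a final 10^3 cells per 150 µL medium. Medium/inoculum and solvent controls were included. Incubation at 28 °C, then OD read at 600 nm. IC50 is the concentration at which growth is 50% of the control inoculum.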

The next experiment has as its system Trichophyton rubrum. Put plainly: Antifungal activity against Trichophyton rubrum was determined by twofold Micro-broth dilution assay. The conditions noted are these: Trichophyton rubrum; read-out: IC50. The class given is functional, organism-based. In outline:
as §1
On the technique in general: In broth dilution the organism is exposed to a series of concentrations in liquid medium.

For experiment [2], the system named is Nannizzia gypsea. Put plainly: Antifungal activity against Microsporum gypseum was determined by twofold Micro-broth dilution assay; No data. The class given is functional, organism-based. In outline:
as §1

The next experiment deals with Aspergillus niger. Description: Antifungal activity against Aspergillus niger was determined by twofold Micro-broth dilution assay. The class given is functional, organism-based. Conditions: Aspergillus niger; read-out: IC50. In outline:
as §1

Another experiment has as its system Aspergillus flavus. Description: Antifungal activity against Aspergillus flavus was determined by twofold Micro-broth dilution assay. The conditions noted are these: Aspergillus flavus; read-out: IC50. The class given is functional, organism-based. The essentials: as §1
In the next experiment the test system is Candida albicans. Put plainly: Antifungal activity against Candida albicans was determined by twofold Micro-broth dilution assay. The conditions noted are these: Candida albicans; read-out: IC50. The class given is functional, organism-based. The essentials: as §1
The next experiment has as its system Salmonella typhimurium. Put plainly: Antibacterial activity against gram negative bacteria Salmonella Typhimurium was determined by twofold Micro-broth dilution assay. The conditions noted are these: Salmonella enterica. It counts as functional, organism-based, Salmonella enterica subsp. enterica serovar Typhimurium. In outline:
(§2)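 Broth microdilution with two-fold serial dilutions of compound added to pre-inoculated microtitre plates. Inoculum diluted in phosphate-buffered saline to 10^6 cfu/mL, then plated at a final 10^3 cells per 150 µL medium. Controls were medium plus inoculum and a solvent control at the highest-concentration solvent level. Plates incubated at 37 °C and read by OD at 600 nm. IC50 is the concentration giving 50% of control-inoculum growth.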

The next experiment deals with Enterococcus faecalis. Description: Antibacterial activity against gram positive bacteria Enterococcus faecalis was determined by twofold Micro-broth dilution assay. The class given is functional, organism-based. The essentials: as §2
For a further experiment, the system named is Klebsiella aerogenes. Put plainly: Antibacterial activity against gram negative bacteria Enterobacter aerogens was determined by twofold Micro-broth dilution assay. The class given is functional, organism-based. The essentials: as §2
The test system of another experiment is Shigella flexneri. Description: Antibacterial activity against gram negative bacteria Shigella flexenerii was determined by twofold Micro-broth dilution assay. It counts as functional, organism-based. In outline: as §2
In another experiment the test system is Streptococcus mutans. Description: Antibacterial activity against gram positive bacteria Streptococcus mutans was determined by twofold Micro-broth dilution assay. The class given is functional, organism-based. In outline: as §2
A further experiment deals with Escherichia coli. Put plainly: Antibacterial activity against gram negative bacteria Escherichia coli was determined by twofold Micro-broth dilution assay. The class given is functional, organism-based. The essentials: as §2
In experiment [3] the test system is Nannizzia gypsea. Description: Antifungal activity against Microsporum gypseum was determined by twofold Micro-broth dilution assay. The class given is functional, organism-based. The conditions noted are these: Nannizzia gypsea; read-out: IC50. The essentials:
as §1

The subject of a further experiment is Salmonella typhi. Description: Antibacterial activity against gram negative bacteria Salmonella typhi was determined by twofold Micro-broth dilution assay. The class given is functional, organism-based, Salmonella enterica subsp. enterica serovar Typhi. The conditions noted are these: Salmonella enterica.
Another experiment deals with Cryptococcus neoformans. Description: Antifungal activity against Cryptococcus neoformans was determined by twofold Micro-broth dilution assay. It counts as functional, organism-based. In outline: as §1
A further experiment has as its system Staphylococcus aureus. Description: Antibacterial activity against gram positive bacteria Staphylococcus aureus was determined by twofold Micro-broth dilution assay. It counts as functional, organism-based. In outline:
as §2

The subject of experiment [4] is Staphylococcus epidermidis. Put plainly: Antibacterial activity against gram positive bacteria Staphylococcus epidermidis was determined by twofold Micro-broth dilution assay. The class given is functional, organism-based. The essentials:
as §2

In experiment [5] the test system is Sporothrix schenckii. Description: Antifungal activity against Sporothrix schenck ii was determined by twofold Micro-broth dilution assay. Conditions: Sporothrix schenckii; read-out: IC50. The class given is functional, organism-based. The essentials:
as §1

In another experiment the test system is Histoplasma capsulatum. Description: Antifungal activity against Histoplasma capsulatum was determined by twofold Micro-broth dilution assay. It counts as functional, organism-based. The essentials:
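Fungal broth microdilution. Cells were diluted to 10^6 cfu/mL in phosphate-buffered saline and seeded at a final 10^3 cells per well. Two-fold serial compound dilutions were added. Plates carried inoculum-only and solvent controls, the solvent matched to the highest concentration. After incubation at 28 °C, OD was read at 600 nm. IC50 is the concentration where growth is 50% of control.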

Broadly, the IC50 is the concentration that inhibits the measured activity by half.

SMILES strings stand for the structures. In brackets after ≈: the same amount, converted by molar mass.

Turning to `C[C@@H]1[C@H](O)[C@@H](C)/C=C/C=C/C=C/C=C/C=C/C=C/C=C/[C@H](O[C@@H]2O[C@H](C)[C@@H](O)[C@H](N)[C@@H]2O)C[C@@H]2O[C@](O)(C[C@@H](O)C[C@@H](O)[C@H](O)CC[C@@H](O)C[C@@H](O)CC(=O)O[C@H]1C)C[C@H](O)[C@H]2C(=O)O` [AMPHOTERICIN B], the IC50 in the experiment on Sporothrix schenckii [1] came out at 5 µg/mL (≈ 5.41 µM); in the experiment on Trichophyton rubrum it was 2.5 µg/mL (≈ 2.71 µM); in the experiment with Nannizzia gypsea [2] it was 2.5 µg/mL (≈ 2.71 µM); in the experiment on Aspergillus niger, 2.5 µg/mL (≈ 2.71 µM); with Aspergillus flavus, 5 µg/mL (≈ 5.41 µM); in the experiment on Candida albicans, 0.0625 µg/mL (≈ 0.0676 µM).

On to `C[C@H](CCC(=O)N[C@H](CO)[C@H](O)c1ccc([N+](=O)[O-])cc1)[C@H]1CC[C@H]2[C@@H]3C(O)C[C@@H]4C[C@H](O)CC[C@]4(C)[C@H]3C[C@H](O)[C@]12C` (stereo not given in full), for which the IC50 is more than 250 µg/mL in the experiment on Trichophyton rubrum; more than 250 µg/mL in the experiment on Salmonella typhimurium; 60 µg/mL (≈ 99.5 µM) with Enterococcus faecalis; more than 250 µg/mL in the experiment on Klebsiella aerogenes; more than 250 µg/mL in the experiment on Shigella flexneri; 6 µg/mL (≈ 9.95 µM) with Streptococcus mutans. Besides, the IC50 with Escherichia coli, in the experiment on Nannizzia gypsea [3], in the experiment on Salmonella typhi, in the experiment with Aspergillus niger, with Aspergillus flavus and in the experiment on Cryptococcus neoformans was more than 250 µg/mL each time. Besides, the IC50 in the experiment on Staphylococcus aureus is 75 µg/mL (≈ 124 µM); in [4], 100 µg/mL (≈ 166 µM); in the experiment on Candida albicans, more than 250 µg/mL; in the experiment with Sporothrix schenckii [5], more than 250 µg/mL; in the experiment on Histoplasma capsulatum, more than 250 µg/mL.

Consider `C[C@H](CCC(=O)N[C@H](CO)[C@H](O)c1ccccc1)[C@H]1CC[C@H]2[C@@H]3CC[C@@H]4C[C@H](O)CC[C@]4(C)[C@H]3C[C@H](O)[C@]12C`, for which the IC50 in the experiment with Trichophyton rubrum was more than 250 µg/mL; in the experiment with Salmonella typhimurium, more than 250 µg/mL; with Enterococcus faecalis it was 60 µg/mL (≈ 111 µM); with Klebsiella aerogenes, more than 250 µg/mL; in the experiment with Shigella flexneri it was more than 250 µg/mL; in the experiment with Streptococcus mutans, 25 µg/mL (≈ 46.1 µM). Besides, the IC50 in the experiment on Escherichia coli, in the experiment with Nannizzia gypsea [3], in the experiment on Salmonella typhi, in the experiment with Aspergillus niger, with Aspergillus flavus and in the experiment with Cryptococcus neoformans was more than 250 µg/mL in each case. Also, the IC50 was 40 µg/mL (≈ 73.8 µM) in the experiment on Staphylococcus aureus; 40 µg/mL (≈ 73.8 µM) in experiment [4]; more than 250 µg/mL in the experiment on Candida albicans; more than 250 µg/mL in the experiment with Sporothrix schenckii [5]; more than 250 µg/mL in the experiment with Histoplasma capsulatum.
